# Calls of active or inactive are those of the source.
# Legend:
# Mus musculus [1] = assay: […] of CF1 mouse assessed as reduction in step down latency at 30 mg/kg by passive avoidance test; type: functional
# Mus musculus [2] = assay: Antidepressant activity in CF1 mouse assessed as decrease in duration of immobility at 30 mg/kg during final 4 mins of the 6 mins session by forced swimming test; type: functional, organism-based; design: dose 30 mg/kg
# Outline: (§1)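 Male adult CF1 mice given i.p. doses in saline (pH 7.0), N = 10. Each mouse swam 6 min in a 30 cm-diameter cylinder holding 20 cm of water at 25 ± 1 °C. Immobility was timed over the last 4 min. Values are mean ± SEM, analysed by ANOVA against saline.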
# Mus musculus [3] = assay: […] of CF1 mouse assessed as reduction in step down latency at 3 mg/kg by passive avoidance test; type: functional
# Mus musculus [4] = assay: Effect on locomotory activity in CF1 mouse assessed as reduction in spontaneous activity at 100 mg/kg; type: functional, organism-based; design: dose 100 mg/kg
# Outline: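 Male CF1 mice were habituated 10 min in photocell activity cages, then dosed i.p. (n = 10-16). Thirty minutes later crossings were recorded over 15 min. Values are mean ± SEM, analysed by one-way ANOVA then SNK.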
# Mus musculus [5] = assay: Anxiolytic activity against CF1 mouse assessed as increase in time spent in light compartment at 7.5 mg/kg for 5 mins; type: functional, organism-based; design: dose 7.5 mg/kg
# Outline: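 Light/dark box with a black, room-lit small compartment and a white large compartment lit at 400 lx. Male CF1 mice were acclimated at least 1 h under dim red light and dosed i.p. 30 min before testing. Recorded were latency to first entry and time spent in the light area. Values are mean ± SEM (N = 19-22), analysed by one-way ANOVA then SNK.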
# Mus musculus [6] = assay: Anxiolytic activity against CF1 mouse assessed as increase in number of crossings at 7.5 mg/kg after 30 mins in presence of ritanserin by hole-board assay; type: functional, organism-based; design: dose 7.5 mg/kg
# Outline: (§2)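 Male CF1 mice received ritanserin 2 mg/kg i.p. in 10% DMSO 30 min before the test drug at 7.5 mg/kg i.p. The 5 min hole-board session began 30 min later, counting head-dips, crossings and rearings. Values are mean ± SEM (N = 8-14), analysed by ANOVA/SNK.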
# Mus musculus [7] = assay: Antidepressant activity in CF1 mouse assessed as decrease in duration of immobility at 10 mg/kg during final 4 mins of the 6 mins session by forced swimming test; type: functional, organism-based; design: dose 10 mg/kg; outline: as §1
# Mus musculus [8] = assay: […] of CF1 mouse assessed as reduction in step down latency at 0.85 mg/kg by passive avoidance test; type: functional
# Mus musculus [9] = assay: Effect on long term memory of CF1 mouse assessed as reduction in step down latency at 7.5 mg/kg by passive avoidance test; type: functional
# Outline: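 Step-down inhibitory avoidance in male CF1 mice dosed i.p. immediately after training, during which a 0.3 mA foot shock for 15 s followed stepping down. Test step-down latency was recorded 24 h later without shock, with a 300 s cutoff. N = 20 per group; values are median (interquartile range).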
# Mus musculus [10] = assay: Anxiolytic activity against CF1 mouse assessed as increase in number of crossings at 15 mg/kg after 30 mins by hole-board assay; type: functional, organism-based; design: dose 15 mg/kg
# Outline: (§3)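 Hole-board set 15 cm high and divided into 16 squares, with photocells counting head-dips. Male CF1 mice were dosed i.p. and placed centrally 30 min later under dim light. Over 5 min, head-dips, rearings and squares crossed were counted. Values are mean ± SEM (N = 15), analysed by one-way ANOVA then SNK.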
# Mus musculus [11] = assay: Anxiolytic activity against CF1 mouse assessed as increase in number of head dips at 7.5 mg/kg after 30 mins in presence of ritanserin by hole-board assay; type: functional, organism-based; design: dose 7.5 mg/kg; outline: as §2
# Mus musculus [12] = assay: Anxiolytic activity against CF1 mouse assessed as increase in number of rearings at 7.5 mg/kg after 30 mins by hole-board assay; type: functional, organism-based; design: dose 7.5 mg/kg; outline: as §3
smiles,measurement,setting,value
COC(=O)C1=CO[C@@H](O[C@H]2O[C@H](CO)[C@@H](O)[C@H](O)[C@H]2O)[C@@H]2C([C@@H]3NCCc4c3[nH]c3ccccc43)=CC[C@H]12 [PSYCHOLLATINE],Activity,Mus musculus [1],12.8 s
same,Activity,Mus musculus [2],inactive
same,Activity,Mus musculus [3],11.8 s
same,Activity,Mus musculus [4],Active
same,Activity,Mus musculus [5],Active
same,Activity,Mus musculus [6],inactive
same,Activity,Mus musculus [7],inactive
same,Activity,Mus musculus [8],8.3 s
same,Activity,Mus musculus [9],13.1 s
same,Activity,Mus musculus [10],Active
same,Activity,Mus musculus [11],inactive
same,Activity,Mus musculus [12],Active

# Source: ChEMBL document CHEMBL1158703, “Psychopharmacological profile of the alkaloid psychollatine as a 5HT2A/C serotonin modulator” (2005)
